STAT3 act: STAT3 signaling activation; activation (% of control), % at 5.6 µM; 190,000 compounds, 0.91% hits; U3A cells, IL-6 STAT3-luciferase reporter, luminescence; 100% = signal with IL-6 EC80 alone;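 active = activation above the screen-wide mean of compound activation plus 3 SD, cut at about 130% in these data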;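 note: 0% = background luminescence of wells with medium and substrate only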
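Material: human STAT1-deficient U3A cells with stable STAT3-luciferase reporter / Probe or stimulus: IL-6 stimulus at 33 ng/mL final / Schedule: 1 h compound pre-exposure, 6 h IL-6 stimulation, 37 °C / Technique: luminescence / Read-out basis: percent of IL-6-only median luminescence / Control set: IL-6-only high control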
NF-kB neuron act: NF-kB expression increase, human neuronal cells | NF-kB reporter expression; hits give high values | fold change at 12.5 µM | 190,000 compounds, 1.6% hits | AID 1239; in the data active = fold change above about 3.3
APP 5'UTR act: APP 5'UTR luciferase reporter activation | SH-SY5Y APP 5'UTR luciferase reporter, luminescence; zero percent = DMSO vehicle wells | activation, % at 2 µM | AID 1276 | 190,000 compounds, 1% hits;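 active = activation above a set limit, based on mean plus 3 SD of controls, cut at about 140% in these data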
STAT1 activator: increases IFN-gamma driven STAT1 reporter signal | activation (% of control), % at 5.5 µM | 200,000 compounds, 2.6% hits | NIH 3T3 STAT1-luciferase reporter, luminescence; 100% = IFN-gamma alone, no compound;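 active = activation above the screen-wide mean activation plus 3 SD, cut at about 130% in these data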;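 note: raw ratio to IFN-gamma control signal so 100% means no change and 0% no light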
STAT3 blocker: reduces IL-6 driven STAT3 reporter signal | U3A cells, IL-6 STAT3-luciferase reporter, luminescence; host cell line lacks STAT1 | inhibition, % at 5.5 µM | 190,000 compounds, 0.89% hits;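 active = inhibition above the mean inhibition across all screened compounds plus 3 SD, cut at about 44% in these data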;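 note: 0% = DMSO only wells and 100% = 100 µM nifuroxazide control wells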
STAT1 inh: inhibitors of IFN-gamma induced STAT1 signaling; inhibition, % at 5.5 µM; NIH 3T3 STAT1-luciferase reporter, luminescence; 200,000 compounds, 0.35% hits; AID 920;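 active = inhibition above a set limit, the mean inhibition across all tested compounds plus 3 SD, cut at about 34% in these data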;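 note: 0% = IFN-gamma with DMSO and 100% = IFN-gamma with 300 µM nifuroxazide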
STAT1 activ conf: STAT1 activation, confirmation assay; 1,200 compounds, 97% hits; AID 1262; shares compounds with STAT1 activator; activation (% of control), % at 5.7 µM; NIH 3T3 STAT1-luciferase reporter, IFN-gamma potentiation, luminescence; 100% = IFN-gamma EC80 alone, no compound;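 active = activation above a set limit carried over from the earlier primary STAT1 screen, cut at about 140% in these data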;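 note: simple ratio to median IFN-gamma plus DMSO wells so 0% means no light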
NFkB act STAT1ct: activates NF-kappaB, counter-screen to STAT1 activators; 1,200 compounds, 43% hits; HEK293T NF-kB luciferase reporter, TNF-alpha stimulated, luminescence; 100% = TNF-alpha with vehicle only; shares compounds with STAT1 activator; activation (% of control), % at 5.7 µM; AID 1306;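 active = activation above the mean of solvent-only control wells plus 3 SD, set per campaign, cut at about 130% in these data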;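 note: TNF-alpha given at a submaximal dose yielding about 80% of full reporter signal; values are well signal over median control so 100% means no change and 0% no light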
STAT3 act 2: activates human STAT3, counter-screen to STAT1 activators; shares compounds with STAT1 activator; U3A cells STAT3-luciferase reporter, IL-6, luminescence; cells lack STAT1; 100 = IL-6 alone, no compound effect; activation (% of control), % at 5.7 µM; 1,200 compounds, 46% hits; AID 1316;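 active = activation above the solvent-only control well mean plus 3 SD, set per plate batch, cut at about 110% in these data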;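 note: 0% = no luminescence and 100% = median IL-6 plus DMSO wells; higher means more STAT3 reporter activation so hits are non-selective activators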
* = called active by the depositor; x = no result given. This is a sample that favours compounds with a hit; in the whole collection about 5.1% have one here.

SMILES | STAT3 act | NF-kB neuron act | APP 5'UTR act | STAT1 activator | STAT3 blocker | STAT1 inh | STAT1 activ conf | NFkB act STAT1ct | STAT3 act 2
Cn1cnc2cc(NCc3cccs3)ccc21 | 100 | 1.9 | 13 | 112 | 4 | -14 | x | x | x
O=C(Nc1ccccc1-c1ccccc1)c1ccc(NC(=O)c2ccco2)cc1 | 100 | 0.86 | -5 | 102 | 2 | -2 | x | x | x
CC1CCN(C(=O)C2(NC(=O)Nc3cccc(F)c3)CCCCC2)CC1 | 107 | 1.3 | -2 | 99 | -4 | 2 | x | x | x
O=C(Nc1ccc2c(c1)OCCO2)c1ccc(Br)s1 | 67 | 11* | 198* | 184* | 39 | -94 | 255* | 116 | 93
CC1=C(C(=O)OCc2ccc3c(c2)OCO3)C(c2cccc([N+](=O)[O-])c2)NC(=O)N1 (centres undefined) | 93 | 1.3 | -25 | 77 | 15 | 24 | x | x | x
Cc1cccc2c(CC(=O)Nc3ccccc3)noc12 | 87 | 1.3 | -2 | 107 | 20 | -8 | x | x | x
Cc1nnc(NC(=O)CSc2nnc(-c3ccccc3)n2C)s1 | 99 | x | -11 | 91 | 8 | 10 | x | x | x
COc1ccc(C(=O)NCc2nnc(SCC(=O)N3CCCc4ccccc43)o2)cc1OC | 102 | 0.97 | 0 | 101 | 3 | -4 | x | x | x
CCOc1ccc2nc(NC(=O)CN3CCN(C)CC3)sc2c1 | 111 | 1.5 | 12 | 113 | -9 | -14 | x | x | x
COc1ccc2c(c1)C(=O)[C@@H](O)[C@H](c1ccc(OC)c(Br)c1)O2 | 91 | 1.4 | 28 | 106 | 8 | -6 | x | x | x
OCCOCCNc1ncnc2c1cnn2-c1ccc(Cl)cc1 | 96 | 4.6* | 140* | 157* | 10 | -63 | 225* | 133* | 116*
Cc1ccccc1-c1nnc(SCC#N)o1 | 99 | 1.2 | 2 | 110 | 4 | -12 | x | x | x
Cc1ccc(Nc2nc3ccccc3s2)c(C)c1 | 78 | 6.4* | 168* | 182* | 26 | -93 | 220* | 109 | 98
CCC(=O)N1c2ccccc2NC2=C(C(=O)CC(c3ccco3)C2)C1c1ccco1 (centres undefined) | 110 | 1.1 | 5 | 95 | -7 | 6 | x | x | x
Cc1ccc(-c2nnc(CSc3nnc(C)s3)o2)cc1 | 108 | 1.6 | 12 | 109 | -9 | -10 | x | x | x
O=C1C(C=Nc2ccccc2)=C(O)c2ccccc21 | 68 | 2.6 | 103 | 163* | 39 | -60 | 244* | 125 | 126*
COc1ccc(-c2cn3cc(C)ccc3n2)cc1Br | 81 | 6.8* | 164* | 175* | 23 | -84 | 236* | 103 | 86
COc1ccc(-c2nc3ccc([N+](=O)[O-])cc3[nH]2)cc1 | 79 | 8.7* | 160* | 182* | 27 | -93 | 251* | 131 | 98
COc1ccc(-n2c(C)cc(C(=O)Cn3nnc4ccccc4c3=O)c2C)cc1 | 106 | 1.3 | 18 | 155* | 0 | -62 | 176* | 106 | 99
CCOC(=O)C1CCCN(c2ncnc3c2cnn3-c2cccc(C)c2)C1 (centres undefined) | 73 | 0.88 | 10 | 100 | 35 | -1 | x | x | x
COc1cccc2cc(C(C)=O)oc12 | 98 | 1.3 | -13 | 102 | 5 | -1 | x | x | x
C/C(O)=C(/C#N)c1nc2ccccc2[nH]1 | 105 | 1.2 | x | 102 | 1 | -2 | x | x | x
CCCn1c(=O)[nH]c(=O)c2c1nc(-c1ccc(OC)c(Br)c1)n2CCOC | 101 | 0.84 | 2 | 93 | 1 | 6 | x | x | x
CCOC(=O)c1cnc2c(-c3ccccc3)cnn2c1C | 85 | 7.3* | 155* | 154* | 20 | -60 | 198* | 135* | 102
Cc1cc(Sc2nc(N(C)C)nc(N(C)C)n2)nc(Cl)n1 | 96 | 1.3 | -7 | 98 | 9 | 2 | x | x | x
SMILES | STAT3 act | NF-kB neuron act | APP 5'UTR act | STAT1 activator | STAT3 blocker | STAT1 inh | STAT1 activ conf | NFkB act STAT1ct | STAT3 act 2
CCN(CC)c1ccc(N=Nc2nn(C)c(C)c2[N+](=O)[O-])cc1 | 82 | 5.7* | 142* | 178* | 21 | -88 | 222* | 140* | 107
CCOC(=O)c1ccc(N2C(=O)C(CC(N)=O)N(CCc3ccc(OC)c(OC)c3)C2=S)cc1 (centres undefined) | 104 | 1.3 | 1 | 103 | 0 | -7 | x | x | x
Cc1ccc(NC(=O)c2noc3c2CCCCC3)cc1C | 74 | 4.9* | 237* | 198* | 35 | -109 | 271* | 122 | 96
CC(=O)Nc1cccc(-c2csc(Nc3ccc(Cl)cn3)n2)c1 | 96 | 6.5* | 182* | 202* | 5 | -108 | 249* | 161* | 102
O=C1OC(Cc2ccccn2)C(O)=C1C1=NCCCCN1 (centres undefined) | 103 | 2.1 | 105 | 152* | -3 | -58 | 151* | 115 | 114*
COc1ccc(CC(=O)O/N=C(\N)Cc2cccc3ccccc23)cc1OC | 112 | 1.2 | 4 | 89 | -20 | 13 | x | x | x
Cc1ccc2cc3cc(C(=O)N4CCCCC4C)oc3nc2c1 (centres undefined) | 73 | 3.5* | 197* | 166* | 35 | -72 | 216* | 136* | 105
CC(C)(C)c1cc(N)n2nc(C(C)(C)C)cc2n1 | 112 | 0.97 | 6 | 104 | -6 | -6 | x | x | x
COc1ccc(C(=O)NC2CCCc3ccccc32)cc1S(=O)(=O)N1CCOCC1 (centres undefined) | 101 | 0.78 | -1 | 94 | 0 | 7 | x | x | x
COC(=O)c1ccc(N=NNc2cccc(Br)c2)cc1 | 114 | 3.3* | 61 | 152* | -19 | -58 | 224* | 134* | 129*
Fc1ccccc1N1CCN(c2cnc3ccccc3n2)CC1 | 89 | 6.3* | x | 168* | 13 | -64 | 245* | 121 | 99
C(=C\c1nc(-c2ccccc2)no1)/c1ccccc1 | 82 | 8.6* | 135* | 154* | 24 | -60 | 207* | 121 | 101
Cc1cc(NCCN2CCOCC2)n2ncc(-c3ccccc3)c2n1 | 116 | 3 | 42 | 165* | -17 | -72 | 219* | 146* | 152*
Cc1ccc(N/C=C2/Sc3ccccc3NC2=O)cc1 | 94 | 1.7 | 123 | 168* | 12 | -77 | 192* | 135* | 90
O=C(Nc1cccc(Cl)c1)Nc1nc(-c2ccccc2)cs1 | 89 | 1.5 | 34 | 99 | 15 | 0 | x | x | x
Clc1ccc(-c2cn3c(n2)SCC3)cc1 | 77 | 4.8* | 153* | 158* | 33 | -66 | 183* | 137* | 122*
Cc1nn(-c2ccccc2)c(C)c1/C=C/C(=O)OCC(=O)NC1CCS(=O)(=O)C1 (centres undefined) | 101 | x | -5 | 114 | 4 | -17 | x | x | x
